ChEMBL document CHEMBL1134518, “5-(Tryptophyl)amino-1,3-dioxoperhydropyrido[1,2-c]pyrimidine-based potent and selective CCK(1)receptor antagonists: structure-activity relationship studies on the substituent at N2-position” (J Med Chem, 2001)

Legend:
[1] = target: T1, Gastrin/cholecystokinin type B receptor (Rattus norvegicus, UniProt P30553); experiment: Inhibition of [3H]pCCK-8 specific binding cholecystokinin type B receptor in rat cerebral cortex membranes; format: cell membranes, Membrane
T1 sequence (P30553 whole entry): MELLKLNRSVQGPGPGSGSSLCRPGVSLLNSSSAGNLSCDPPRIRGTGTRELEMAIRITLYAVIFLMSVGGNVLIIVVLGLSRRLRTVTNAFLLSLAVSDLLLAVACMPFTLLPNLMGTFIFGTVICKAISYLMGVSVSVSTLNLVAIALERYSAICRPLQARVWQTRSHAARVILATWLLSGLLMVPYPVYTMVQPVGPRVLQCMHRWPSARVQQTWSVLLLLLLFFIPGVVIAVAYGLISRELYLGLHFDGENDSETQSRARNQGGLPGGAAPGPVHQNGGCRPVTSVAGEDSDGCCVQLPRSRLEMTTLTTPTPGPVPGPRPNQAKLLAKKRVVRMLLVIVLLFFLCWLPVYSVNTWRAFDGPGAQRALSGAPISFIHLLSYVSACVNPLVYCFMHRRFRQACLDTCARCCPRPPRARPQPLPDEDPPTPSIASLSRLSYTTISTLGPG
Method in brief: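 Rat brain cortex homogenized in 50 mM Tris-HCl pH 7.4 with 5 mM MgCl2, centrifuged twice at 100 000g, 35 min, 4 °C. Membranes (0.45 mg protein/tube) incubated with 1 nM [3H]pCCK-8 plus bacitracin 0.2 mg/mL, 60 min, 25 °C. Seven test concentrations in triplicate, at least three experiments.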

[2] = species on record: Rattus norvegicus; experiment: Inhibition of amylase release stimulated by CCK-8 (0.1 nM) in dispersed pancreatic acini; format: functional
Method in brief: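 Pancreatic acini prepared by collagenase digestion (two 6 min incubations, 37 °C). Acini were suspended in theophylline/BSA-containing buffer and incubated 30 min, 37 °C, under O2 with 0.1 nM CCK-8 and increasing compound concentrations. Released amylase was measured as a percentage of acinar content. IC50 came from linear regression of % inhibition. Three to six experiments in duplicate.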

[3] = target: T2, Cholecystokinin receptor type A (Rattus norvegicus, UniProt P30551); experiment: Inhibition of [3H]pCCK-8 specific binding to cholecystokinin type A receptor in rat pancreas
T2 sequence (P30551 whole entry): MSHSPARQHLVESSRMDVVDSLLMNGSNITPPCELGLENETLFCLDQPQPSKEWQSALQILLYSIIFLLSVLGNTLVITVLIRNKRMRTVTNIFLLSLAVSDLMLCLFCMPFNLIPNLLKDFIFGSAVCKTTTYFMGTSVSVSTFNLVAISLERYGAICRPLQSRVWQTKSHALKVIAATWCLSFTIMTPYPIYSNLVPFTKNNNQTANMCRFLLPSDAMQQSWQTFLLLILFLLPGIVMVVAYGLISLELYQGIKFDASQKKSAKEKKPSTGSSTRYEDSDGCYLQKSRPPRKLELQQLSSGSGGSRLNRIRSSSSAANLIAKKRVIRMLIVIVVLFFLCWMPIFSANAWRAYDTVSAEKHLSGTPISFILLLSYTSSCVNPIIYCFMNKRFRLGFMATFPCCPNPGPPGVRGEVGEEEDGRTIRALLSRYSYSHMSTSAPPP
Method in brief: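 Rat pancreas homogenized in Pipes-HCl pH 6.5 with 30 mM MgCl2, centrifuged twice at 50 000g, 10 min, 4 °C. Membranes (0.2 mg protein/tube) incubated with 0.5 nM [3H]pCCK-8, 30 mM MgCl2, bacitracin and SBTI (0.2 mg/mL each), 120 min, 25 °C. Seven test concentrations in triplicate, at least three experiments.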

SMILES	IC50 [1]	IC50 [3]	IC50 [2]
CC(C)(C)OC(=O)N[C@@H](Cc1c[nH]c2ccccc12)C(=O)N[C@@H]1CCCN2C(=O)N(Cc3ccccc3)C(=O)C[C@@H]12 [IQM-95333]	> 10000 nM	–	–
CSCC[C@H](NC(=O)[C@H](Cc1ccc(O)cc1)NC(=O)[C@@H](N)CC(=O)O)C(=O)NCC(=O)N[C@@H](Cc1c[nH]c2ccccc12)C(=O)N[C@@H](CCSC)C(=O)N[C@@H](CC(=O)O)C(=O)N[C@@H](Cc1ccccc1)C(N)=O	–	1.04 nM	–
CC(C)(C)OC(=O)N[C@@H](Cc1c[nH]c2ccccc12)C(=O)N[C@H]1CCCN2C(=O)N(Cc3ccccc3)C(=O)C[C@H]12	6150 nM	22.7 nM	–
CN1C(=O)C[C@@H]2[C@@H](NC(=O)[C@H](Cc3c[nH]c4ccccc34)NC(=O)OC(C)(C)C)CCCN2C1=O	> 10000 nM	–	–
CN(C)c1cccc(N2C(=O)C[C@@H]3[C@@H](NC(=O)[C@H](Cc4c[nH]c5ccccc45)NC(=O)OC(C)(C)C)CCCN3C2=O)c1	> 10000 nM	> 1000 nM	–
COC(=O)C(Cc1ccccc1)N1C(=O)CC2C(NC(=O)[C@H](Cc3c[nH]c4ccccc34)NC(=O)OC(C)(C)C)CCCN2C1=O (stereo not given in full)	> 10000 nM	> 1000 nM	–
CC(C)(C)OC(=O)N[C@@H](Cc1c[nH]c2ccccc12)C(=O)N[C@@H]1CCCN2C(=O)N(c3cccc4ccccc34)C(=O)C[C@@H]12	> 10000 nM	0.59 nM	0.73 nM
CCOC(=O)[C@H](Cc1ccccc1)N1C(=O)C[C@@H]2[C@@H](NC(=O)[C@H](Cc3c[nH]c4ccccc34)NC(=O)OC(C)(C)C)CCCN2C1=O	> 10000 nM	> 1000 nM	–
Cc1ccccc1N1C(=O)C[C@@H]2[C@@H](NC(=O)[C@H](Cc3c[nH]c4ccccc34)NC(=O)OC(C)(C)C)CCCN2C1=O	> 10000 nM	> 1000 nM	–
C[C@H](c1ccccc1)N1C(=O)C[C@@H]2[C@@H](NC(=O)[C@H](Cc3c[nH]c4ccccc34)NC(=O)OC(C)(C)C)CCCN2C1=O	> 10000 nM	> 1000 nM	–
CC(C)(C)OC(=O)N[C@H](Cc1c[nH]c2ccccc12)C(=O)N[C@@H]1CCCN2C(=O)N(c3cccc4ccccc34)C(=O)C[C@@H]12	> 10000 nM	15.4 nM	93 nM
C[C@@H](c1ccccc1)N1C(=O)C[C@H]2[C@H](NC(=O)[C@H](Cc3c[nH]c4ccccc34)NC(=O)OC(C)(C)C)CCCN2C1=O	> 10000 nM	6.89 nM	112 nM
CC(=O)Oc1cccc(N2C(=O)C[C@H]3[C@H](NC(=O)[C@H](Cc4c[nH]c5ccccc45)NC(=O)OC(C)(C)C)CCCN3C2=O)c1	> 10000 nM	70.3 nM	–
COc1ccc(N2C(=O)CC3C(NC(=O)[C@H](Cc4c[nH]c5ccccc45)NC(=O)OC(C)(C)C)CCCN3C2=O)cc1 (stereo not given in full)	> 10000 nM	15.9 nM	38.1 nM
CC(C)(C)OC(=O)N[C@@H](Cc1c[nH]c2ccccc12)C(=O)N[C@H]1CCCN2C(=O)N(c3cccc([N+](=O)[O-])c3)C(=O)C[C@H]12	> 10000 nM	> 1000 nM	–
CC(C)(C)OC(=O)N[C@@H](Cc1c[nH]c2ccccc12)C(=O)N[C@@H]1CCCN2C(=O)N(C3CCCCC3)C(=O)C[C@@H]12	> 10000 nM	0.6 nM	3 nM
CC(C)(C)OC(=O)N[C@@H](Cc1c[nH]c2ccccc12)C(=O)N[C@H]1CCCN2C(=O)N(c3ccc([N+](=O)[O-])cc3)C(=O)C[C@H]12	> 10000 nM	> 1000 nM	–

Continued, in another order:

IC50 [1]	IC50 [3]	SMILES	IC50 [2]
> 10000 nM	628 nM	CC(C)(C)OC(=O)N[C@@H](Cc1c[nH]c2ccccc12)C(=O)N[C@H]1CCCN2C(=O)N(c3ccccc3)C(=O)C[C@H]12	> 1000 nM
> 10000 nM	> 1000 nM	CC(C)(C)OC(=O)N[C@@H](Cc1c[nH]c2ccccc12)C(=O)NC1CCCN2C(=O)N(c3cccc(O)c3)C(=O)CC12 (stereo not given in full)	–
> 10000 nM	0.97 nM	Cc1ccccc1N1C(=O)C[C@H]2[C@H](NC(=O)[C@H](Cc3c[nH]c4ccccc34)NC(=O)OC(C)(C)C)CCCN2C1=O	1.89 nM
> 10000 nM	2.9 nM	Cc1ccc(N2C(=O)C[C@H]3[C@H](NC(=O)[C@H](Cc4c[nH]c5ccccc45)NC(=O)OC(C)(C)C)CCCN3C2=O)cc1	16.6 nM
1320 nM	100 nM	Cc1cccc(N2C(=O)C[C@@H]3[C@@H](NC(=O)[C@H](Cc4c[nH]c5ccccc45)NC(=O)OC(C)(C)C)CCCN3C2=O)c1	–
> 10000 nM	3.98 nM	Cc1cccc(N2C(=O)C[C@H]3[C@H](NC(=O)[C@H](Cc4c[nH]c5ccccc45)NC(=O)OC(C)(C)C)CCCN3C2=O)c1	10 nM
> 10000 nM	50.8 nM	CN(C)c1cccc(N2C(=O)C[C@H]3[C@H](NC(=O)[C@H](Cc4c[nH]c5ccccc45)NC(=O)OC(C)(C)C)CCCN3C2=O)c1	–
> 10000 nM	> 1000 nM	CC(C)(C)OC(=O)N[C@@H](Cc1c[nH]c2ccccc12)C(=O)NC1CCCN2C(=O)N(C(Cc3ccccc3)C(=O)O)C(=O)CC12 (stereo not given in full)	–
> 10000 nM	> 1000 nM	CC(C)(C)OC(=O)N[C@@H](Cc1c[nH]c2ccccc12)C(=O)NC1CCCN2C(=O)N(c3cccc(C(=O)O)c3)C(=O)CC12 (stereo not given in full)	–
> 10000 nM	> 1000 nM	CC(C)(C)OC(=O)N[C@H](Cc1c[nH]c2ccccc12)C(=O)N[C@H]1CCCN2C(=O)N(c3cccc4ccccc34)C(=O)C[C@H]12	–
> 10000 nM	44 nM	CC(C)(C)OC(=O)N[C@@H](Cc1c[nH]c2ccccc12)C(=O)N[C@@H]1CCCN2C(=O)N(c3cccc([N+](=O)[O-])c3)C(=O)C[C@@H]12	49.5 nM
> 10000 nM	12 nM	CC(C)(C)OC(=O)N[C@@H](Cc1c[nH]c2ccccc12)C(=O)N[C@@H]1CCCN2C(=O)N(c3ccc([N+](=O)[O-])cc3)C(=O)C[C@@H]12	64 nM
7160 nM	165 nM	CC(C)(C)OC(=O)N[C@@H](Cc1c[nH]c2ccccc12)C(=O)N[C@H]1CCCN2C(=O)N(C3CCCCC3)C(=O)C[C@H]12	287 nM
> 10000 nM	4.3 nM	CN(C)c1ccc(N2C(=O)C[C@H]3[C@H](NC(=O)[C@H](Cc4c[nH]c5ccccc45)NC(=O)OC(C)(C)C)CCCN3C2=O)cc1	39.8 nM
> 10000 nM	> 1000 nM	CCOC(=O)[C@H](Cc1ccccc1)N1C(=O)C[C@H]2[C@H](NC(=O)[C@H](Cc3c[nH]c4ccccc34)NC(=O)OC(C)(C)C)CCCN2C1=O	–
> 10000 nM	> 1000 nM	CC(C)(C)OC(=O)N[C@@H](Cc1c[nH]c2ccccc12)C(=O)N[C@H]1CCCN2C(=O)N(c3cccc4ccccc34)C(=O)C[C@H]12	–
> 10000 nM	386 nM	CC(C)(C)OC(=O)N[C@@H](Cc1c[nH]c2ccccc12)C(=O)N[C@H]1CCCN2C(=O)N(c3ccncc3)C(=O)C[C@H]12 (relative stereo)	–
2320 nM	200 nM	Cc1ccc(N2C(=O)C[C@@H]3[C@@H](NC(=O)[C@H](Cc4c[nH]c5ccccc45)NC(=O)OC(C)(C)C)CCCN3C2=O)cc1	–
> 10000 nM	> 1000 nM	C[C@@H](c1ccccc1)N1C(=O)C[C@@H]2[C@@H](NC(=O)[C@H](Cc3c[nH]c4ccccc34)NC(=O)OC(C)(C)C)CCCN2C1=O	–
> 10000 nM	15 nM	C[C@H](c1ccccc1)N1C(=O)C[C@H]2[C@H](NC(=O)[C@H](Cc3c[nH]c4ccccc34)NC(=O)OC(C)(C)C)CCCN2C1=O	12.6 nM
> 10000 nM	1.18 nM	CC(C)(C)OC(=O)N[C@@H](Cc1c[nH]c2ccccc12)C(=O)N[C@@H]1CCCN2C(=O)N(c3ccccc3)C(=O)C[C@@H]12	3.5 nM
2320 nM	> 1000 nM	CN(C)c1ccc(N2C(=O)C[C@@H]3[C@@H](NC(=O)[C@H](Cc4c[nH]c5ccccc45)NC(=O)OC(C)(C)C)CCCN3C2=O)cc1	–
